# Results reported in ChEMBL document CHEMBL1121744, “Synthesis and antihypertensive activity of a series of 8-substituted 1-oxa-3,8-diazaspiro[4.5]decan-2-ones” (J Med Chem, 1981).
# Active and inactive are the calls of the source. The calls are words filed in the database; no cut-off is given here.
# How the values were obtained:
# [1] = Distribution coefficient between 1-Octanol and phosphate buffer at pH7.4; type: physicochemical; settings: 1-octanol/phosphate buffer, pH 7.4
# Summary of the method: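 Octanol/buffer distribution measured at pH 7.4 in phosphate with sodium chloride. Either HPLC (0.004 M) or shake flask.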
# Rattus norvegicus [2] = assay: Antihypertensive activity as percentage fall in systolic blood pressure in spontaneously hypertensive rats after a period of 4 hr for a dose of 50 mg/kg po; type: functional, Artery
# Summary of the method: (§1)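 Male Okamoto-Aoki SHR, trained, in groups of four matched for mean systolic pressure; one group per run received water vehicle. Oral dosing in water (0.1 mL per 10 g) on two consecutive mornings. After the day-2 dose, rats were restrained at 30.0 ± 1.0 °C. Systolic pressure was read by tail cuff (inflated to 300 mmHg, first pulse) at 1–4 h. % fall is versus the untreated control group, by 1-tail t test (p ≤ 0.05).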
# Canis familiaris [3] = assay: Percent inhibition of the pressor responses to 7.5 ug/kg iv phenylephrine in pentobarbital-anesthetized dogs for a dose of 10 mg/kg; type: functional; settings: Canis lupus familiaris
# Summary of the method: (§2)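 Pentobarbital-anesthetized dogs (35 mg/kg iv) with femoral arterial pressure recording. Epinephrine (1 μg/kg), norepinephrine (0.75 μg/kg) and phenylephrine (7.5 μg/kg) iv challenges were given about every 10 min before and after rising iv test doses, which were spaced 90 min apart. Value is % inhibition of the pressor response.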
# [4] = target: T1, Adrenergic receptor alpha-2 (Rattus norvegicus, UniProt P22086+P19328+P22909); assay: Antagonistic potency of compound for Alpha-2 adrenergic receptor; type: functional
# T1 sequence (P22086 whole entry): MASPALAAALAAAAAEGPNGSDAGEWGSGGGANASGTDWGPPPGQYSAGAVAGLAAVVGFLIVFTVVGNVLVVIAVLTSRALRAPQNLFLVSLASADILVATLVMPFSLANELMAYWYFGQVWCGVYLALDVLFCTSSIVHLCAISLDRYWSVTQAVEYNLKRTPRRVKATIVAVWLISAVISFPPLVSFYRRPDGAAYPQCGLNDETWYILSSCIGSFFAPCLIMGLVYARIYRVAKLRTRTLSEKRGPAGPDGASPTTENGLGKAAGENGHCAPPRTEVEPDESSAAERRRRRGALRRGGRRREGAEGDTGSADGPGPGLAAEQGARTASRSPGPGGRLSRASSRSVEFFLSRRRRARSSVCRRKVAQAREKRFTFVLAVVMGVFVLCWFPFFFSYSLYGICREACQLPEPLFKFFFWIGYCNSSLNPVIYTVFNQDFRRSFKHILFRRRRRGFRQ
# T1 sequence (P19328 whole entry): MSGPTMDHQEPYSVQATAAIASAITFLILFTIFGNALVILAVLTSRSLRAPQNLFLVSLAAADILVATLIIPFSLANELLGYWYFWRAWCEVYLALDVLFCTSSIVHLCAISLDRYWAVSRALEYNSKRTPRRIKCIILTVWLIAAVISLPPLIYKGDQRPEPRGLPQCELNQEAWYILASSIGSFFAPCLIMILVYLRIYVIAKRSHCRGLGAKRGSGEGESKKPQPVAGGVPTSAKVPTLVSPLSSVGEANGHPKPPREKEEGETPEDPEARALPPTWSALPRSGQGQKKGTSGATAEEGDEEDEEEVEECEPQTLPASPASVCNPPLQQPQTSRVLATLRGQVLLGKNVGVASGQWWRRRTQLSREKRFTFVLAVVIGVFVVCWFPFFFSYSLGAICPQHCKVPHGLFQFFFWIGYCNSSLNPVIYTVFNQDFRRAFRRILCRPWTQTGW
# T1 sequence (P22909 whole entry): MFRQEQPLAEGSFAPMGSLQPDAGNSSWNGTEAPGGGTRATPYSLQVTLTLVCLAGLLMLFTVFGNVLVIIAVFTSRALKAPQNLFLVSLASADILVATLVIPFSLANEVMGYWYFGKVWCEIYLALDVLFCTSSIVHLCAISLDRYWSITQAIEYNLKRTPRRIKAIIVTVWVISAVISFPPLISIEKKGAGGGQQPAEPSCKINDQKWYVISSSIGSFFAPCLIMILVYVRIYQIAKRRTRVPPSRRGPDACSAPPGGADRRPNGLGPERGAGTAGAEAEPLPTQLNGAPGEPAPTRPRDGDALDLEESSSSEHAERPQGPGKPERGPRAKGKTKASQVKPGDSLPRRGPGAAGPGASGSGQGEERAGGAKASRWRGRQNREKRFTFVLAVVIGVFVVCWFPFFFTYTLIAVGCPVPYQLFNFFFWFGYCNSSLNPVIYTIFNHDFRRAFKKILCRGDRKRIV
# Canis familiaris [5] = assay: Percent inhibition of the pressor responses to 7.5 ug/kg iv phenylephrine in pentobarbital-anesthetized dogs for a dose of 1 mg/kg; type: functional; settings: Canis lupus familiaris; summary of the method: as §2
# Canis familiaris [6] = assay: Percent inhibition of the pressor responses to 1 ug/kg iv Epinephrine in pentobarbital-anesthetized dogs for a dose of 1 mg/kg; type: functional; settings: Canis lupus familiaris; summary of the method: as §2
# Rattus norvegicus [7] = assay: The antihypertensive activity as percentage fall in systolic blood pressure in spontaneously hypertensive rats after a period of 1 hr for a dose of […]; type: functional, Artery
# Summary of the method: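 Male Okamoto-Aoki SHR, trained, in groups of four matched for systolic pressure, with a concurrent vehicle control group. Oral dosing on two consecutive mornings, in water as solution or suspension at 0.1 mL/10 g. On day 2 rats were restrained at 30.0 ± 1.0 °C. Tail-cuff systolic pressure, four traces per rat, read at each hour. Per cent fall versus control; 1-tail t test, p ≤ 0.05.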
# Rattus norvegicus [8] = assay: Percentage fall in systolic blood pressure in spontaneously hypertensive rats after 2 hr following 50 mg/kg p.o.; type: functional, Artery; settings: route oral; summary of the method: as §1
# Canis familiaris [9] = assay: Percent inhibition of the pressor responses to 7.5 ug/kg iv phenylephrine in pentobarbital-anesthetized dogs for a dose of 0.1 mg/kg; type: functional; settings: Canis lupus familiaris; summary of the method: as §2
# Canis familiaris [10] = assay: Percent inhibition of the pressor responses to 1 ug/kg iv Epinephrine in pentobarbital-anesthetized dogs for a dose of 10 mg/kg; type: functional; settings: Canis lupus familiaris
# Summary of the method: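 Dogs anesthetized with sodium pentobarbital 35 mg/kg iv; femoral artery cannulated for blood pressure, femoral vein for dosing. Epinephrine 1 μg/kg iv given at about 10-min intervals before and after increasing test doses. Test doses given iv at 90-min intervals. Result is per cent inhibition of the pressor response.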
# Rattus norvegicus [11] = assay: Percentage fall in systolic blood pressure in spontaneously hypertensive rats after 3 h following 50 mg/kg p.o.; type: functional, Artery; settings: route oral; summary of the method: as §1
# Canis familiaris [12] = assay: Change in mean arterial pressure in anesthetized dogs for a dose of 3.16 mg/kg; type: functional, Canis lupus familiaris, Artery
# Summary of the method: (§3)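 Dogs anesthetized with sodium pentobarbital (35 mg/kg iv), femoral artery cannulated for pressure, ECG-triggered heart rate, femoral vein for dosing. Rising iv doses were given 90 min apart, and each dose is the full dose, not cumulative. Value is the maximal mean arterial pressure change 10–15 min after each dose, two dogs per compound, ±3 mmHg. Saline served as control.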
# Rattus norvegicus [13] = assay: The antihypertensive activity as percentage fall in systolic blood pressure in spontaneously hypertensive rats after a period of 4 hr for a dose of 25 mg/kg po; NS=Not significant; type: functional, organism-based; design: dose 25 mg/kg; settings: Artery; summary of the method: as §1
# Canis familiaris [14] = assay: Percent inhibition of the pressor responses to 0.75 ug/kg iv norepinephrine in pentobarbital-anesthetized dogs for a dose of 3.16 mg/kg; type: functional; settings: Canis lupus familiaris; summary of the method: as §2
# Canis familiaris [15] = assay: Change in mean arterial pressure in anesthetized dogs for a dose of 0.316 mg/kg; type: functional, Canis lupus familiaris, Artery; summary of the method: as §3
structure (smiles),measurement,setting,value
O=C1NCC2(CCN(CCc3c[nH]c4ccccc34)CC2)O1,logD,[1],1.45
same,Decrease in blood pressure,Rattus norvegicus [2],8%
same,inhibition in vivo at 10 mg/kg,Canis familiaris [3],100%
same,pA2,[4],< 5
same,inhibition in vivo at 1 mg/kg,Canis familiaris [5],84%
same,inhibition in vivo at 1 mg/kg,Canis familiaris [6],> 100%
same,Decrease in blood pressure,Rattus norvegicus [7],14%
same,Decrease in blood pressure,Rattus norvegicus [8],10%
same,inhibition in vivo at 0.1 mg/kg,Canis familiaris [9],17%
same,inhibition in vivo at 10 mg/kg,Canis familiaris [10],97%
same,Decrease in blood pressure,Rattus norvegicus [11],7%
CN1CC2(CCN(CC(O)C3COc4ccccc4O3)CC2)OC1=O (stereo not drawn),logD,[1],1.43
same,Decrease in blood pressure,Rattus norvegicus [2],16%
same,MAP,Canis familiaris [12],-18 mmHg
same,Decrease in blood pressure,Rattus norvegicus [13],inactive
same,pA2,[4],6.4
same,inhibition in vivo at 1 mg/kg,Canis familiaris [5],44%
same,inhibition in vivo at 1 mg/kg,Canis familiaris [6],> 100%
same,inhibition in vivo at 3.16 mg/kg,Canis familiaris [14],69%
same,MAP,Canis familiaris [15],0 mmHg
same,Decrease in blood pressure,Rattus norvegicus [8],31%
same,inhibition in vivo at 0.1 mg/kg,Canis familiaris [9],0%
same,Decrease in blood pressure,Rattus norvegicus [11],14%
